# In ChEMBL document CHEMBL1629485, “Lead identification of conformationally restricted β-lactam type combretastatin analogues: synthesis, antiproliferative activity and tubulin targeting effects” (Eur J Med Chem, 2010):
# Experiments:
# MDA-MB-231 [1] = assay: Antiproliferative activity against estrogen receptor deficient human MDA-MB-231 cells after 72 hrs by MTT assay; format: functional, cell-based; conditions: MDA-MB-231, 72 h
# How it was run: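 MCF-7 grown in Eagle's MEM with 10% FBS, 2 mM L-glutamine, penicillin/streptomycin and 1% non-essential amino acids; MDA-MB-231 grown in DMEM with 10% FBS, 2 mM L-glutamine and penicillin/streptomycin. Seeded at 2.5 × 10⁴ cells/mL, 24 h at 37 °C. Ethanol-stock compound, 1 nM–100 μM, 72 h, ethanol 1% v/v vehicle. MTT at 1 mg/mL final, 2 h dark, 37 °C, DMSO solubilised. Viability vs untreated control. IC50 is mean of three experiments in triplicate.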
# MCF7 = assay: Cytotoxicity against human MCF7 cells expressing estrogen receptor assessed as LDH release at 10 uM; format: functional
# How it was run: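 After compound treatment, LDH was measured with a commercial LDH kit. Result is % cell lysis at 10 μM compound.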
# MDA-MB-231 [2] = assay: Cell cycle arrest in estrogen receptor deficient human MDA-MB-231 cells assessed as accumulation at sub-G1 phase at 10 nM after 24 hrs using propidium iodide staining by flow cytometry relative to control; format: functional
# How it was run: (§1)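 MDA-MB-231 cells in DMEM with 10% FBS and 2 mM L-glutamine, seeded at 18 × 10⁴ cells/mL. Exposed to test agent at the stated final concentration, or to 1% (v/v) ethanol vehicle, for 24, 48 or 72 h. Harvested by scraping and centrifugation, then RNase A treatment and propidium iodide DNA staining for at least 30 min at 37 °C. 10,000 cells per sample read at 488 nm by flow cytometry; mean ± SD of three experiments.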
# MDA-MB-231 [3] = assay: Cell cycle arrest in estrogen receptor deficient human MDA-MB-231 cells assessed as accumulation at sub-G1 phase at 10 uM after 24 hrs using propidium iodide staining by flow cytometry relative to control; format: functional; how it was run: as §1
# MDA-MB-231 [4] = assay: Cell cycle arrest in estrogen receptor deficient human MDA-MB-231 cells assessed as accumulation at sub-G1 phase at 10 uM after 48 hrs using propidium iodide staining by flow cytometry relative to control; format: functional; how it was run: as §1
# MDA-MB-231 [5] = assay: Cell cycle arrest in estrogen receptor deficient human MDA-MB-231 cells assessed as accumulation at sub-G1 phase at 1 uM after 72 hrs using propidium iodide staining by flow cytometry relative to control; format: functional; how it was run: as §1
# MDA-MB-231 [6] = assay: Cell cycle arrest in estrogen receptor deficient human MDA-MB-231 cells assessed as accumulation at G1 phase at 10 nM after 24 hrs using propidium iodide staining by flow cytometry relative to control; format: functional; how it was run: as §1
# MDA-MB-231 [7] = assay: Cell cycle arrest in estrogen receptor deficient human MDA-MB-231 cells assessed as accumulation at G1 phase at 100 nM after 24 hrs using propidium iodide staining by flow cytometry relative to control; format: functional; how it was run: as §1
# MDA-MB-231 [8] = assay: Cell cycle arrest in estrogen receptor deficient human MDA-MB-231 cells assessed as accumulation at G1 phase at 1 uM after 24 hrs using propidium iodide staining by flow cytometry relative to control; format: functional; how it was run: as §1
# MDA-MB-231 [9] = assay: Cell cycle arrest in estrogen receptor deficient human MDA-MB-231 cells assessed as accumulation at G1 phase at 10 uM after 24 hrs using propidium iodide staining by flow cytometry relative to control; format: functional; how it was run: as §1
# MDA-MB-231 [10] = assay: Cell cycle arrest in estrogen receptor deficient human MDA-MB-231 cells assessed as accumulation at G1 phase at 100 nM after 48 hrs using propidium iodide staining by flow cytometry relative to control; format: functional; how it was run: as §1
# MDA-MB-231 [11] = assay: Cell cycle arrest in estrogen receptor deficient human MDA-MB-231 cells assessed as accumulation at G1 phase at 10 nM after 72 hrs using propidium iodide staining by flow cytometry relative to control; format: functional; how it was run: as §1
# MDA-MB-231 [12] = assay: Cell cycle arrest in estrogen receptor deficient human MDA-MB-231 cells assessed as accumulation at S phase at 1 uM after 24 hrs using propidium iodide staining by flow cytometry relative to control; format: functional; how it was run: as §1
# MDA-MB-231 [13] = assay: Cell cycle arrest in estrogen receptor deficient human MDA-MB-231 cells assessed as accumulation at S phase at 10 uM after 24 hrs using propidium iodide staining by flow cytometry relative to control; format: functional; how it was run: as §1
# MDA-MB-231 [14] = assay: Cell cycle arrest in estrogen receptor deficient human MDA-MB-231 cells assessed as accumulation at S phase at 10 nM after 48 hrs using propidium iodide staining by flow cytometry relative to control; format: functional; how it was run: as §1
# MDA-MB-231 [15] = assay: Cell cycle arrest in estrogen receptor deficient human MDA-MB-231 cells assessed as accumulation at S phase at 100 nM after 72 hrs using propidium iodide staining by flow cytometry relative to control; format: functional; how it was run: as §1
# MDA-MB-231 [16] = assay: Cell cycle arrest in estrogen receptor deficient human MDA-MB-231 cells assessed as accumulation at S phase at 1 uM after 72 hrs using propidium iodide staining by flow cytometry relative to control; format: functional; how it was run: as §1
# MDA-MB-231 [17] = assay: Cell cycle arrest in estrogen receptor deficient human MDA-MB-231 cells assessed as accumulation at S phase at 10 uM after 72 hrs using propidium iodide staining by flow cytometry relative to control; format: functional; how it was run: as §1
# MDA-MB-231 [18] = assay: Cell cycle arrest in estrogen receptor deficient human MDA-MB-231 cells assessed as accumulation at G2/M phase at 10 nM after 24 hrs using propidium iodide staining by flow cytometry relative to control; format: functional; how it was run: as §1
# MDA-MB-231 [19] = assay: Cell cycle arrest in estrogen receptor deficient human MDA-MB-231 cells assessed as accumulation at G2/M phase at 100 nM after 48 hrs using propidium iodide staining by flow cytometry relative to control; format: functional; how it was run: as §1
# MDA-MB-231 [20] = assay: Cell cycle arrest in estrogen receptor deficient human MDA-MB-231 cells assessed as accumulation at G2/M phase at 10 nM after 72 hrs using propidium iodide staining by flow cytometry relative to control; format: functional; how it was run: as §1
# MDA-MB-231 [21] = assay: Cell cycle arrest in estrogen receptor deficient human MDA-MB-231 cells assessed as appearance of polyploidy at 100 nM after 24 hrs using propidium iodide staining by flow cytometry relative to control; format: functional
# How it was run: (§2)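 MDA-MB-231 cells seeded at 18 × 10⁴ cells/mL and exposed to 1% (v/v) ethanol vehicle or compound at final concentrations (10 nM, 100 nM, 10 µM at all times; 1 µM also at 24 and 72 h). Cells harvested after 24, 48 or 72 h and treated with RNase A and propidium iodide for at least 30 min at 37 °C. 10,000 cells read at 488 nm by flow cytometry. Percent cells per phase reported, including polyploid; mean ± SD of three experiments.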
# MDA-MB-231 [22] = assay: Cell cycle arrest in estrogen receptor deficient human MDA-MB-231 cells assessed as appearance of polyploidy at 1 uM after 24 hrs using propidium iodide staining by flow cytometry relative to control; format: functional; how it was run: as §1
# MDA-MB-231 [23] = assay: Cell cycle arrest in estrogen receptor deficient human MDA-MB-231 cells assessed as appearance of polyploidy at 10 uM after 24 hrs using propidium iodide staining by flow cytometry relative to control; format: functional; how it was run: as §1
# MDA-MB-231 [24] = assay: Cell cycle arrest in estrogen receptor deficient human MDA-MB-231 cells assessed as appearance of polyploidy at 10 nM after 48 hrs using propidium iodide staining by flow cytometry relative to control; format: functional; how it was run: as §1
# MDA-MB-231 [25] = assay: Cell cycle arrest in estrogen receptor deficient human MDA-MB-231 cells assessed as appearance of polyploidy at 10 uM after 48 hrs using propidium iodide staining by flow cytometry relative to control; format: functional; how it was run: as §2
# MDA-MB-231 [26] = assay: Cell cycle arrest in estrogen receptor deficient human MDA-MB-231 cells assessed as appearance of polyploidy at 100 nM after 72 hrs using propidium iodide staining by flow cytometry relative to control; format: functional; how it was run: as §2
smiles,measurement,setting,value
COc1ccc(C2CC(=O)N2c2cc(OC)c(OC)c(OC)c2)cc1O (configuration not stated),IC50,MDA-MB-231 [1],54 nM
same,Activity,MCF7,9%
same,Activity,MDA-MB-231 [2],3.72%
same,Activity,MDA-MB-231 [3],3.18%
same,Activity,MDA-MB-231 [4],51.27%
same,Activity,MDA-MB-231 [5],50.53%
same,Activity,MDA-MB-231 [6],48.33%
same,Activity,MDA-MB-231 [7],18.95%
same,Activity,MDA-MB-231 [8],19.22%
same,Activity,MDA-MB-231 [9],29.3%
same,Activity,MDA-MB-231 [10],10.76%
same,Activity,MDA-MB-231 [11],48.24%
same,Activity,MDA-MB-231 [12],6.01%
same,Activity,MDA-MB-231 [13],3.72%
same,Activity,MDA-MB-231 [14],13.36%
same,Activity,MDA-MB-231 [15],5.34%
same,Activity,MDA-MB-231 [16],7.76%
same,Activity,MDA-MB-231 [17],9.66%
same,Activity,MDA-MB-231 [18],25.61%
same,Activity,MDA-MB-231 [19],36.42%
same,Activity,MDA-MB-231 [20],17.68%
same,Activity,MDA-MB-231 [21],4.87%
same,Activity,MDA-MB-231 [22],4.31%
same,Activity,MDA-MB-231 [23],3.85%
same,Activity,MDA-MB-231 [24],6.1%
same,Activity,MDA-MB-231 [25],2.28%
same,Activity,MDA-MB-231 [26],2.99%
